Data reported in ChEMBL document CHEMBL4024715, “An in vitro and in vivo evaluation of new potential trans-sialidase inhibitors of Trypanosoma cruzi predicted by a computational drug repositioning method” (Eur J Med Chem, 2017).
Values after ≈ are worked out from the molar mass of the structure shown. Active and inactive are the calls of the source. The rule behind the calls is not given here.

Experiments:
Trypanosoma cruzi [1] = test: Trypanocidal activity against trypomastigote stage of Trypanosoma cruzi INC-5 infected in NIH mouse blood assessed as parasite lysis at 50 ug/ml after 24 hrs by optical microscopic method relative to control; type: functional
Outline: (§1)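 Blood from infected NIH mice was taken by cardiac puncture at peak infection and adjusted to 1×10^6 trypomastigotes/mL. Compounds came from 10 mg/mL DMSO stocks diluted in water; final DMSO below 1%. Incubation was 24 h at 4 °C. Controls were DMSO/H₂O 1:99, untreated blood and reference drug. Trypomastigotes in 5 µL blood were counted by the Brener method at 40×. Percent lysis was taken versus the negative control, with three runs per strain.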

Trypanosoma cruzi [2] = test: Trypanocidal activity against trypomastigote stage of Trypanosoma cruzi INC-5 infected in NIH mouse blood after 24 hrs by optical microscopic method; type: functional; conditions: INC-5, Blood
Trypanosoma cruzi [3] = test: Trypanocidal activity against bloodstream form of Trypanosoma cruzi NINOA infected in NIH mouse assessed as reduction in parasitemia at 100 mg/kg, po measured at 2 to 4 hrs post dose by microscopic method; type: functional, organism-based
Outline: (§2)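 Groups of five female NIH mice (20-25 g) infected intraperitoneally with 2×10^5 bloodstream trypomastigotes. At peak parasitemia (days 19-24), compounds suspended in 4% gum arabic were given orally, 100 mg/kg total dose. Vehicle-only controls. Tail blood examined microscopically at 2, 4 and 6 h after dosing. Parasitemia reduction scored against trypomastigote counts at each interval.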

Trypanosoma cruzi [4] = test: Trypanocidal activity against trypomastigote stage of Trypanosoma cruzi NINOA infected in NIH mouse blood after 24 hrs by optical microscopic method
Trypanosoma cruzi [5] = test: Trypanocidal activity against trypomastigote stage of Trypanosoma cruzi NINOA infected in NIH mouse blood assessed as parasite lysis at 50 ug/ml after 24 hrs by optical microscopic method relative to control; type: functional; outline: as §1
Trypanosoma cruzi [6] = test: Trypanocidal activity against bloodstream form of Trypanosoma cruzi NINOA infected in NIH mouse assessed as reduction in parasitemia at 100 mg/kg, po measured at 6 hrs post dose by microscopic method; type: functional, organism-based; outline: as §2
Trypanosoma cruzi [7] = test: Trypanocidal activity against bloodstream form of Trypanosoma cruzi INC-5 infected in NIH mouse assessed as reduction in parasitemia at 100 mg/kg, po measured at 2 to 4 hrs post dose by microscopic method; type: functional, organism-based; outline: as §2
[8] = Solubility of the compound in water; type: physicochemical; conditions: buffer
[9] = target: T1, Trans-sialidase (Trypanosoma cruzi) (UniProt Q26964); test: Inhibition of Trypanosoma cruzi trans-sialidase at 1 mM using N-acetyllactosamine as substrate in presence of 3'-sialyllactose measured after 15 mins by HPAEC-PAD relative to control
T1 sequence (whole entry): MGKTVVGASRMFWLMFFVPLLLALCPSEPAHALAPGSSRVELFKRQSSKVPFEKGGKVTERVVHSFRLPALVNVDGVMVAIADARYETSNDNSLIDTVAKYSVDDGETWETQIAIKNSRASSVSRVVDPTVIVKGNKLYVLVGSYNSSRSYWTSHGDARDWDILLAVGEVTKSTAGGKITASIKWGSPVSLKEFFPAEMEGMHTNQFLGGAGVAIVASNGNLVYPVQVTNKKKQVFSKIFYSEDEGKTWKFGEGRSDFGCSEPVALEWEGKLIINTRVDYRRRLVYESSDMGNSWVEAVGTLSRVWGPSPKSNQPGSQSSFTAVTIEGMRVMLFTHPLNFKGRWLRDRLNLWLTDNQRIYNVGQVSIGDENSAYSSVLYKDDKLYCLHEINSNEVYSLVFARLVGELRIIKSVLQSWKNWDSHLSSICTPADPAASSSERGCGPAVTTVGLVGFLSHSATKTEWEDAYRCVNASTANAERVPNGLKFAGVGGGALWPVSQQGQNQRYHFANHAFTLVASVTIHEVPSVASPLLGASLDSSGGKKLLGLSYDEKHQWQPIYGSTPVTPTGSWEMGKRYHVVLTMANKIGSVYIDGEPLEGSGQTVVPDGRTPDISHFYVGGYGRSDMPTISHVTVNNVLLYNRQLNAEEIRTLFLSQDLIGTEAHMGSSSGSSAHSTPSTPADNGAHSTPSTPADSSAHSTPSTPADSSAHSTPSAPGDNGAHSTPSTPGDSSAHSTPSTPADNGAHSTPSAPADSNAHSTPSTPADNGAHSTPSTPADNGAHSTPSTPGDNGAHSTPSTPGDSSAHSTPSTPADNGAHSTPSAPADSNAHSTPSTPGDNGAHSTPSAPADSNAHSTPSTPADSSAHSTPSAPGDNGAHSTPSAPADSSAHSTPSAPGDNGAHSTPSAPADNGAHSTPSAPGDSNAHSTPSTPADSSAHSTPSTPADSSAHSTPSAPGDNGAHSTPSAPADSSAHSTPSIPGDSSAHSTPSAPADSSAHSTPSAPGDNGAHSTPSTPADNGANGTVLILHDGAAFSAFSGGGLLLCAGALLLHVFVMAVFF
Outline: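 Purified T. cruzi Ts (300 ng) incubated 15 min at room temperature in 20 mM Tris-HCl pH 7, 30 mM NaCl with 1 mM 3'-sialyllactose donor, 1 mM N-acetyllactosamine acceptor and 1 mM inhibitor. Water-insoluble compounds added from 10 mM DMSO stock; DMSO-only control. Samples diluted 12-fold and analysed by HPAEC-PAD. Inhibition from 3'-sialyl-N-acetyllactosamine relative to total sialylated products, with vs without compound.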

Trypanosoma cruzi [10] = test: Trypanocidal activity against bloodstream form of Trypanosoma cruzi INC-5 infected in NIH mouse assessed as reduction in parasitemia at 100 mg/kg, po measured at 6 hrs post dose by microscopic method; type: functional, organism-based; outline: as §2
Trypanosoma cruzi [11] = test: Trypanocidal activity against bloodstream form of Trypanosoma cruzi NINOA infected in NIH mouse assessed as reduction in parasitemia at 100 mg/kg, po measured at 4 hrs post dose by microscopic method relative to control; type: functional; set-up: scale not given: the % may be the effect or the level left; outline: as §2
Trypanosoma cruzi [12] = test: Trypanocidal activity against bloodstream form of Trypanosoma cruzi NINOA infected in NIH mouse assessed as reduction in parasitemia at 100 mg/kg, po measured up to 6 hrs post dose by microscopic method; type: functional, organism-based; outline: as §2
Trypanosoma cruzi [13] = test: Trypanocidal activity against bloodstream form of Trypanosoma cruzi INC-5 infected in NIH mouse assessed as reduction in parasitemia at 100 mg/kg, po measured up to 6 hrs post dose by microscopic method; type: functional, organism-based; outline: as §2

Row | Structure (SMILES) | Activity (Trypanosoma cruzi [1]) [%] | LC50 (Trypanosoma cruzi [2]) [µg/mL] | Activity (Trypanosoma cruzi [3]) | LC50 (Trypanosoma cruzi [4]) [µg/mL] | Activity (Trypanosoma cruzi [5]) [%] | Activity (Trypanosoma cruzi [6]) | Activity (Trypanosoma cruzi [7]) | solubility [8] | inhibition [9] | Activity (Trypanosoma cruzi [10]) | Activity (Trypanosoma cruzi [11]) [%] | Activity (Trypanosoma cruzi [12]) | Activity (Trypanosoma cruzi [13])
1 | CC(C)(C)c1ccc(C(O)CCCN2CCC(C(O)(c3ccccc3)c3ccccc3)CC2)cc1 (stereo not given) [TERFENADINE] | 100 | 4.5 (≈ 9.54 µM) | Active | 16.3 (≈ 34.6 µM) | 100 | inactive | Active | Insoluble | 8.2% | inactive | – | – | –
2 | CCN1CCN(C(=O)N[C@@H](C(=O)N[C@@H]2C(=O)N3C(C(=O)[O-])=C(CSc4nnnn4C)CS[C@H]23)c2ccc(O)cc2)C(=O)C1=O.[Na+] [CEFOPERAZONE SODIUM] | 71 | 23 | Active | 25.8 | 64 | inactive | Active | – | 10.1% | inactive | – | – | –
3 | O=C(O)c1cc(/N=N/c2ccc(S(=O)(=O)Nc3ccccn3)cc2)ccc1O [SULFASALAZINE] | 10 | – | Active | 19.3 (≈ 48.4 µM) | 92 | inactive | – | Insoluble | 37.6% | – | 60 | – | –
4 | O=C(Cn1ccnc1[N+](=O)[O-])NCc1ccccc1 [BENZNIDAZOLE] | 56 | 40.6 (≈ 156 µM) | – | 46.6 (≈ 179 µM) | 69 | – | – | – | – | – | – | Active | Active
5 | CC1CS(=O)(=O)CCN1/N=C/c1ccc([N+](=O)[O-])o1 (stereo not given) [NIFURTIMOX] | 51 | – | – | – | 66 | – | – | – | – | – | – | – | –
6 | NC(=O)c1cc[n+](CC2=C(C(=O)[O-])N3C(=O)[C@@H](NC(=O)[C@@H](c4ccccc4)S(=O)(=O)[O-])[C@H]3SC2)cc1.[Na+] [CEFSULODIN SODIUM] | 14 | – | – | 16.6 | 87 | – | – | – | – | – | – | – | –
7 | O=C(O)C(O)C(O)C(=O)O.O=C(c1ccc(F)cc1)C1CCN(CCn2c(=O)[nH]c3ccccc3c2=O)CC1 [KETANSERIN TARTRATE] | 73 | 18.4 | – | 13.6 | 89 | – | – | – | – | – | – | – | –
8 | NC(=O)c1cc[n+](CC2=C(C(=O)[O-])N3C(=O)[C@@H](NC(=O)[C@@H](c4ccccc4)S(=O)(=O)O)[C@H]3SC2)cc1 | – | – | Active | – | – | inactive | – | – | inactive | – | – | – | –
9 | COC(=O)Nc1nc2cc(C(=O)c3ccc(F)cc3)ccc2[nH]1 [FLUBENDAZOLE] | 42 | – | – | – | 41 | – | – | Insoluble | inactive | – | – | – | –
10 | COc1cc2nc(N3CCN(C(=O)C4COc5ccccc5O4)CC3)nc(N)c2cc1OC.CS(=O)(=O)O (stereo not given) [DOXAZOSIN MESYLATE] | 89 | 14.7 | – | 12.9 | 97 | – | – | Insoluble | 5.3% | – | – | – | –
